From PMC5783296 (SLAS discovery : advancing life sciences R & D, 2017)
Where a name gives a salt, the structure may show the parent alone.

What was measured:
[1] = target: T1, interaction between NHP2L1 and U4 5′SL (Homo sapiens, UniProt P55769); assay: TR-FRET HTS assay of NHP2L1-U4 interaction; assay type: binding; conditions: for disruption of the interaction of U4 and NHP2L1: TR-FRET dose response, camptothecin derivatives; for potency in dose response screening (IC50 ranking): dose responsive analysis, ten 1:3 dilutions, TR-FRET
T1 sequence (P55769 1-128): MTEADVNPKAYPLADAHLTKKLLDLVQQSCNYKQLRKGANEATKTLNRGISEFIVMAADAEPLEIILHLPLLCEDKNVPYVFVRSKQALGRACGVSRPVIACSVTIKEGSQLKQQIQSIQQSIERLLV

[2] = target: T2, NHP2L1 U4 complex (Homo sapiens, UniProt P55769); assay: NMR of NHP2L1-U4 complex with topotecan; assay type: binding
T2 sequence (P55769 1-128): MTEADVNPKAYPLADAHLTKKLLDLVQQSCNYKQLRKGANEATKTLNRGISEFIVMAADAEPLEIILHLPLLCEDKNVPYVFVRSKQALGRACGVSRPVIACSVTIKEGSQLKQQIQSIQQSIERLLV
Procedure, shortened: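 15N-labelled NHP2L1 was premixed 1:1 with unlabelled U4 5′SL in pH 5.0 phosphate buffer (100 mM NaCl, 10% D2O, 2% DMSO-d6), with backbone assigned from HNCA/HNCACB. Chemical shift perturbations were read from 2D [15N,1H] HSQC/TROSY at 64 scans, and at 400 scans for the 1:1:20 TROSY.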

[3] = system: U4 5′ SL; assay: 1D NMR titration of U4 5′SL; assay type: binding; conditions: U4:topotecan 1:0 to 1:10
Procedure, shortened: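 Solution NMR at pH 5.0 (100 mM NaCl, 100 mM sodium phosphate, 10% D2O, 2% DMSO-d6). U4 5′SL at 100 μM with increasing test compound, monitored by 1D and 2D [1H,1H] TOCSY (60 ms mixing) and NOESY (100 ms mixing) spectra.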

[4] = system: U4 5′ SL; assay: Surface plasmon resonance, immobilized U4 5′SL; assay type: binding; conditions: max 50μM, OneStep gradient injection, 20° C
[5] = system: pre-mRNA splicing (pTN23 reporter) in HEK293 cells; assay: pTN23 splicing reporter assay; assay type: cell-based, Human; conditions: HEK293, topotecan 250nM, 24 hours
[6] = target: T3, NHP2L1 protein (Homo sapiens, UniProt P55769); assay: Surface plasmon resonance, immobilized NHP2L1; assay type: binding; conditions: max 50μM, OneStep gradient injection, 20° C
T3 sequence (P55769 1-128): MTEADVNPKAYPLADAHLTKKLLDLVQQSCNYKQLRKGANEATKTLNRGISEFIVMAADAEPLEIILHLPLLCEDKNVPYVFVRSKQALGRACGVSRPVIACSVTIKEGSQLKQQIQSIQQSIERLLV

[7] = target: T2, NHP2L1 U4 complex; assay: Electrophoretic gel mobility shift assay; assay type: binding; conditions: topotecan 0.2, 2, 20, 200 μM
Procedure, shortened: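 Recombinant NHP2L1 (E. coli BL21(DE3), Ni-chelate then gel filtration) plus biotinylated U4 5′SL, ±test compound, 45 min at room temperature in 20 mM Tris-HCl pH 7.6, 150 mM NaCl, 0.1% Triton X-100, 2 mM DTT, 0.5 g/L tRNA. Run on 6% retardation gel, 0.5× TBE, 100 V, 60 min, then nylon transfer and chemiluminescent detection. Shifted band quantified by densitometry as % of complex without compound.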

[8] = target: T4, NHP2L1 (15.5K), His-tagged (UniProt P55769 1-128); assay: TR-FRET
T4 sequence: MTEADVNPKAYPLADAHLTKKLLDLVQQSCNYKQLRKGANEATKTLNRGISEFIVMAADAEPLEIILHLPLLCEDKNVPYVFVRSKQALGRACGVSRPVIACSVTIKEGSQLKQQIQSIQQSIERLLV

CCc1c2c(nc3ccc(OC(=O)N4CCC(N5CCCCC5)CC4)cc13)-c1cc3c(c(=O)n1C2)COC(=O)[C@]3(O)CC [irinotecan]
disruption of the interaction of U4 and NHP2L1 [1]: less effective at disrupting the NHP2L1 and U4 interaction

CCc1c2c(nc3ccc(O)cc13)-c1cc3c(c(=O)n1C2)COC(=O)[C@]3(O)CC [SN-38]
disruption of the interaction of U4 and NHP2L1 [1]: able to disrupt the interaction of U4 and NHP2L1
potency in dose response screening (IC50 ranking) [1]: among the most potent inhibitors

CC[C@@]1(O)C(=O)OCc2c1cc1n(c2=O)Cc2cc3ccccc3nc2-1 [camptothecin, (S)-camptothecin]
disruption of the interaction of U4 and NHP2L1 [1]: less effective at disrupting the NHP2L1 and U4 interaction

CC[C@@]1(O)C(=O)OCc2c1cc1n(c2=O)Cc2cc3c(CN(C)C)c(O)ccc3nc2-1 [topotecan hydrochloride]
inhibition at 15 µM ([1]; read-out: percentage of inhibition in primary screening): 81.6%

CC[C@@]1(O)C(=O)OCc2c1cc1n(c2=O)Cc2cc3cc(O)ccc3nc2-1 [10-OH-(S)-camptothecin]
potency in dose response screening (IC50 ranking) [1]: among the most potent inhibitors

CC[C@@]1(O)C(=O)OCc2c1cc1n(c2=O)Cc2cc3c(CN(C)C)c(O)ccc3nc2-1 [topotecan, Topotecan]
direct binding to NHP2L1-U4 complex by 1D NMR ([2]; 1D spectrum of complex): able to directly bind to the NHP2L1-U4 complex
displacement of NHP2L1 from U4 by 2D NMR ([2]; NHP2L1:U4:topotecan 1:1:20 (2mM topotecan)): displaces NHP2L1 from U4 only at high concentrations
binding to U4 5′ SL by 1D NMR [3]: binding of topotecan to U4 5′ SL was confirmed
binding to U4 by SPR [4]: binds to U4 in a time-dependent manner
disruption of the interaction of U4 and NHP2L1 [1]: able to disrupt the interaction of U4 and NHP2L1
potency in dose response screening (IC50 ranking) [1]: among the most potent inhibitors
splicing efficiency (ratio of luciferase to β-galactosidase activities) ([5]; p<0.001): significantly decreased splicing efficiency
β-galactosidase activities ([5]; p=0.4): without changing significantly β–galactosidase activities
binding to NHP2L1 by SPR [6]: markedly less binding to NHP2L1
inhibition of NHP2L1-U4 5′SL shift [7]: greater inhibition with increasing concentrations

CC[C@@]1(O)C(=O)OCc2c1cc1n(c2=O)Cc2cc3c(CNC)c(O)ccc3nc2-1 [N-demethyl-topotecan, N-Desmethyl topotecan]
disruption of the interaction of U4 and NHP2L1 [1]: able to disrupt the interaction of U4 and NHP2L1

B1: Cy5-U4 5'SL (structured_RNA)
RNA: AUCGUAGCCAAUGAGGUUUAUCCGAGGCGCGAU
Kd [8]: 0.68 nM
